Source: ChEMBL document CHEMBL1139342, “Antibacterial 5'-O-(N-dipeptidyl)-sulfamoyladenosines” (2009)
Where a SMILES comes first, the peptide text is derived from it. The star is where a group is joined. AspNHSO2(5'-O-Ado) = Nc1ncnc2c1ncn2[C@@H]1O[C@H](COS(=O)(=O)NC(=O)[C@H](CC(=O)O)N*)[C@@H](O)[C@H]1O

Experiments:
Format in all cases: functional
[1] = test system: Staphylococcus aureus; test: Antibacterial activity against Staphylococcus aureus ATCC 25923 at 30 nmol after 16 to 20 hrs
How it was run: (§1)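 Agar overlay diffusion assay: soft Mueller–Hinton agar (0.75% agar) seeded with bacteria poured over Mueller–Hinton agar (1.5% agar). Once set, 5 µL drops of compound in milliQ water were applied (30 nmol per drop, or 1.2 nmol for the reference compound) and allowed to dry. Plates were incubated at 37 °C for 16–20 h. Inhibition zone area was read in mm², triplicate per compound–dose.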

[2] = test system: Enterococcus faecalis; test: Antibacterial activity against Enterococcus faecalis ATCC 29212 at 30 nmol after 16 to 20 hrs; how it was run: as §1
[3] = test system: Escherichia coli; test: Antibacterial activity against wild type Escherichia coli at 30 nmol after 16 to 20 hrs; how it was run: as §1
[4] = test system: Escherichia coli; test: Antibacterial activity against Escherichia coli delta ABN mutant lacking peptidase A, B, N at 30 nmol after 16 to 20 hrs
How it was run: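 Agar diffusion test. A soft Mueller–Hinton agar lawn (0.75% agar) seeded with bacteria was poured over Mueller–Hinton agar (1.5% agar). Once the agar set, 5 µL drops of compound in milliQ water (30 nmol per drop) were applied and left to dry. Plates were incubated at 37 °C for 16–20 h. Inhibition zone area was recorded in mm² as mean ± SD of triplicates.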

[5] = test system: Staphylococcus aureus; test: Antibacterial activity against Staphylococcus aureus ATCC 25923 at 1.2 nmol after 16 to 20 hrs; how it was run: as §1
[6] = test system: Enterococcus faecalis; test: Antibacterial activity against Enterococcus faecalis ATCC 29212 at 1.2 nmol after 16 to 20 hrs; how it was run: as §1
[7] = test system: Escherichia coli; test: Antibacterial activity against wild type Escherichia coli at 1.2 nmol after 16 to 20 hrs; how it was run: as §1

SMILES	inhibition zone (IZ) [1] [mm2]	inhibition zone (IZ) [2] [mm2]	inhibition zone (IZ) [3] [mm2]	inhibition zone (IZ) [4] [mm2]	inhibition zone (IZ) [5] [mm2]	inhibition zone (IZ) [6] [mm2]	inhibition zone (IZ) [7] [mm2]
CSCC[C@H](N)C(=O)N[C@@H](CC(C)C)C(=O)NS(=O)(=O)OC[C@H]1O[C@@H](n2cnc3c(N)ncnc32)[C@H](O)[C@@H]1O	0	33.3	0	–	–	–	–
CC(C)C[C@H](N)C(=O)NS(=O)(=O)OC[C@H]1O[C@@H](n2cnc3c(N)ncnc32)[C@H](O)[C@@H]1O [LEUSA]	0	26.9	25.4	66	–	–	–
NCCCC[C@H](N)C(=O)N[C@@H](Cc1c[nH]c2ccccc12)C(=O)NS(=O)(=O)OC[C@H]1O[C@@H](n2cnc3c(N)ncnc32)[C@H](O)[C@@H]1O	0	0	0	–	–	–	–
CSCC[C@H](NC(=O)[C@H](C)N)C(=O)NS(=O)(=O)OC[C@H]1O[C@@H](n2cnc3c(N)ncnc32)[C@H](O)[C@@H]1O	0	0	0	–	–	–	–
Nc1ncnc2c1ncn2[C@@H]1O[C@H](COS(=O)(=O)NC(=O)[C@@H](N)Cc2ccccc2)[C@@H](O)[C@H]1O [PHESA]	0	40.4	38.5	52.7	–	–	–
CC(C)C[C@H](NC(=O)[C@@H](N)CCCCN)C(=O)NS(=O)(=O)OC[C@H]1O[C@@H](n2cnc3c(N)ncnc32)[C@H](O)[C@@H]1O	0	0	0	–	–	–	–
C[C@H](N)C(=O)NS(=O)(=O)OC[C@H]1O[C@@H](n2cnc3c(N)ncnc32)[C@H](O)[C@@H]1O [ALASA]	35	44.7	46.3	42.3	–	–	–
CSCC[C@H](N)C(=O)NS(=O)(=O)OC[C@H]1O[C@@H](n2cnc3c(N)ncnc32)[C@H](O)[C@@H]1O	18.7	0	26.8	40.4	–	–	–
C[C@H](NC(=O)[C@@H]1CCCN1)C(=O)NS(=O)(=O)OC[C@H]1O[C@@H](n2cnc3c(N)ncnc32)[C@H](O)[C@@H]1O	0	0	18.4	0	–	–	–
CSCC[C@H](N)C(=O)N[C@@H](C)C(=O)NS(=O)(=O)OC[C@H]1O[C@@H](n2cnc3c(N)ncnc32)[C@H](O)[C@@H]1O	59	76.1	26.8	0	–	–	–
CSCC[C@H](N)C(=O)N[C@@H](Cc1c[nH]c2ccccc12)C(=O)NS(=O)(=O)OC[C@H]1O[C@@H](n2cnc3c(N)ncnc32)[C@H](O)[C@@H]1O	0	0	0	–	–	–	–
C[C@H](N)C(=O)N[C@@H](Cc1c[nH]c2ccccc12)C(=O)NS(=O)(=O)OC[C@H]1O[C@@H](n2cnc3c(N)ncnc32)[C@H](O)[C@@H]1O	0	0	0	–	–	–	–
CSCC[C@H](NC(=O)[C@@H](N)CCSC)C(=O)NS(=O)(=O)OC[C@H]1O[C@@H](n2cnc3c(N)ncnc32)[C@H](O)[C@@H]1O	0	83.9	0	–	–	–	–
Nc1ncnc2c1ncn2[C@@H]1O[C@H](COS(=O)(=O)NC(=O)[C@H](Cc2c[nH]c3ccccc23)NC(=O)[C@@H]2CCCN2)[C@@H](O)[C@H]1O	0	0	0	–	–	–	–
CC(C)C[C@H](NC(=O)[C@@H]1CCCN1)C(=O)NS(=O)(=O)OC[C@H]1O[C@@H](n2cnc3c(N)ncnc32)[C@H](O)[C@@H]1O	0	0	0	–	–	–	–
CC(C)C[C@H](NC(=O)[C@H](C)N)C(=O)NS(=O)(=O)OC[C@H]1O[C@@H](n2cnc3c(N)ncnc32)[C@H](O)[C@@H]1O	0	24.2	0	–	–	–	–
Nc1ncnc2c1ncn2[C@@H]1O[C@H](COS(=O)(=O)NC(=O)[C@@H](N)Cc2c[nH]c3ccccc23)[C@@H](O)[C@H]1O	0	0	0	–	–	–	–
CC(C)C[C@H](NC(=O)[C@@H](N)CCC(=O)O)C(=O)NS(=O)(=O)OC[C@H]1O[C@@H](n2cnc3c(N)ncnc32)[C@H](O)[C@@H]1O	0	0	0	–	–	–	–
Nc1ncnc2c1ncn2[C@@H]1O[C@H](COS(=O)(=O)NC(=O)[C@H](Cc2ccccc2)NC(=O)[C@@H](N)Cc2ccccc2)[C@@H](O)[C@H]1O	0	26.8	18.4	19.6	–	–	–
C/C(=C\C(=O)OCCCCCCCCC(=O)O)C[C@@H]1OC[C@H](C[C@@H]2O[C@H]2[C@@H](C)[C@H](C)O)[C@@H](O)[C@H]1O [MUPIROCIN]	>490.93	89.4	38.5	52.7	–	–	–
Nc1ncnc2c1ncn2[C@@H]1O[C@H](COS(=O)(=O)NC(=O)[C@@H](N)CC(=O)O)[C@@H](O)[C@H]1O	0	21.3	26.8	28.3	–	–	–
CSCC[C@H](NC(=O)[C@@H]1CCCN1)C(=O)NS(=O)(=O)OC[C@H]1O[C@@H](n2cnc3c(N)ncnc32)[C@H](O)[C@@H]1O	0	0	0	–	–	–	–
C[C@H](N)C(=O)N[C@@H](C)C(=O)NS(=O)(=O)OC[C@H]1O[C@@H](n2cnc3c(N)ncnc32)[C@H](O)[C@@H]1O	0	56.9	25.3	0	–	–	–
CSCC[C@H](N)C(=O)N[C@@H](CCCNC(=N)N)C(=O)N[C@H](C(=O)NCC(=O)N[C@@H](CC(N)=O)C(=O)N[C@@H](C)C(=O)N[C@@H](CC(=O)O)C(=O)NS(=O)(=O)OC[C@H]1O[C@@H](n2cnc3c(N)ncnc32)[C@H](O)[C@@H]1O)[C@@H](C)O (H-MRTGNA-{AspNHSO2(5'-O-Ado)})	–	–	–	–	0	0	46.7
CSCC[C@H](N)C(=O)N[C@@H](CC(=O)O)C(=O)NS(=O)(=O)OC[C@H]1O[C@@H](n2cnc3c(N)ncnc32)[C@H](O)[C@@H]1O	0	63.7	12.6	31.5	–	–	–
